pIC50: −log10 of the molar value. Active and inactive are the calls of the source. The calls are words filed in the database; no cut-off is given here.
How the values were obtained:
T47D [1] = assay: Antiproliferative activity against human T47D cells at 1 to 10 uM after 48 hrs by SRB assay; type: functional, cell-based
Summary of the method: (§1)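 T47D or MDA-MB-231 breast tumor cells were exposed to 1, 3, 10 and 30 μM for 48 h or 144 h (6 d). For the 6 d exposure, medium was replaced after 3 days with fresh medium containing compound. Stocks were 4 mM in 2-propanol, with final solvent below 0.75%. Viability was measured by sulforhodamine B and expressed as % inhibition of the untreated control: [1−(OD treated/OD control)]×100.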

MDA-MB-231 = assay: Antiproliferative activity against human MDA-MB-231 cells at 1 to 10 uM after 48 hrs by SRB assay; type: functional, cell-based; summary of the method: as §1
T47D [2] = assay: Inhibition of mitochondrial ETC complex 1 in human T47D cells assessed as inhibition of oxygen consumption at 10 uM after 2 hrs by Clarke-type electrode analysis; type: cell-based
Summary of the method: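 T47D cells were pretreated with 10 μM compound, or 0.01 μM rotenone, for 2 h. Cells were then detached and washed, and the oxygen consumption rate was measured with a Clarke-type electrode. Results are % inhibition relative to untreated controls.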

T47D [3] = assay: Inhibition of mitochondrial ETC complex 1 in human T47D cells assessed as inhibition of oxygen consumption at 10 uM after 10 mins by Clarke-type electrode analysis; type: cell-based
Summary of the method: (§2)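 For acute exposure, intact T47D cells received compound at 3, 10 or 30 μM for 5–10 min. Oxygen consumption was then measured with a Clarke-type electrode, with rotenone at 1–100 nM as control. Results are % inhibition of the untreated rate, averaged over two independent experiments with deviation from the average.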

T47D [4] = assay: Inhibition of mitochondrial ETC complex 1 in human T47D cells assessed as inhibition of oxygen consumption at 30 uM after 5 to 10 mins by Clarke-type electrode analysis; type: cell-based; summary of the method: as §2
[5] = biological target: T1, Mitochondrial complex I (NADH dehydrogenase) (Homo sapiens) (UniProt P03923+O95299+O00217+P03901+P56556+P03886+O95139+O00483+Q86Y39+P17568+P03891+O75306+P03915+P51970+O43674+P03905+P03897+O14561+O15239+O43181+O43676+O43677+O43678+O43920+O75251+O75380+O75438+O75489+O95167+O95168+O95169+O95178+O95182+O95298+O96000+P19404+P28331+P49821+P56181+Q16718+Q16795+Q8N183+Q9BU61+Q9NRX3+Q9NX14+Q9P032+Q9P0J0+Q9UI09+Q9Y375+Q9Y6M9); assay: Inhibition of mitochondrial ETC complex 1 in human T47D cells assessed as inhibition of 1% O2-induced HIF1 activation at 30 uM incubated for 30 mins prior to 1% O2-challenge measured after 16 hrs by luciferase reporter assay; type: cell-based
Summary of the method: (§3)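 pHRE-luc reporter transfected T47D cells were exposed for 16 h to hypoxia (1% O2) or to chemical hypoxia (10 μM 1,10-phenanthroline) in the presence of compound. The highest concentration tested was 30 μM. Luciferase signal was expressed as % inhibition of the induced control. IC50 and 95% CI came from one representative concentration-response experiment run in triplicate. Cycloheximide at 10 μM served as control.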

[6] = biological target: T1, Mitochondrial complex I (NADH dehydrogenase) (Homo sapiens); assay: Inhibition of mitochondrial ETC complex 1 in human T47D cells assessed as inhibition of 1,10-phenanthroline-induced HIF1 activation at 30 uM incubated for 30 mins prior to 1,10-phenanthroline-challenge measured after 16 hrs by luciferase reporter assay; type: cell-based; summary of the method: as §3
[7] = biological target: Mitochondrial complex I (NADH dehydrogenase); assay: Inhibition of mitochondrial ETC complex 1 in human T47D cells assessed as inhibition of 1,10-phenanthroline-induced HIF1 activation incubated for 30 mins prior to 1,10-phenanthroline-challenge measured after 16 hrs by luciferase reporter assay; type: cell-based; summary of the method: as §3
[8] = biological target: Mitochondrial complex I (NADH dehydrogenase); assay: Inhibition of mitochondrial ETC complex 1 in human T47D cells assessed as inhibition of 1% O2-induced HIF1 activation incubated for 30 mins prior to 1% O2-challenge measured after 16 hrs by luciferase reporter assay; type: cell-based; summary of the method: as §3

How did the Activity (T47D [1]) turn out when `CCCCCC/C=C\CCCCCCCCCC(=O)O[C@H](CC/C(C)=C/COc1ccc2ccc(=O)oc2c1)C(C)(C)O` [R-(+)-MARMIN-6'-CIS-VACCENOATE] was run?
Its Activity is “Active”.

And the Activity (MDA-MB-231)?
Its Activity is “Active”.

What about the inhibition (T47D [2]) of the same molecule?
Its inhibition is -6%.

What about the inhibition (T47D [3]) of the same molecule?
The inhibition was 5%.

And the inhibition (T47D [4])?
The inhibition was 20%.

And the inhibition [5]?
The inhibition was 20%.

What about the inhibition [6] of the same molecule?
Its inhibition is 20%.

What about the pIC50 [7] of the same molecule?
The pIC50 was under 4.52.

And the pIC50 [8]?
The pIC50 was under 4.52.

From ChEMBL document CHEMBL2346643, “Semisynthetic studies identify mitochondria poisons from botanical dietary supplements--geranyloxycoumarins from Aegle marmelos” (Bioorg Med Chem, 2013)
